These compounds were tested on Nucleic Acid (assay: (§1) The compound was tested in vitro for its ability to initiate DNA replication). Details: Homo sapiens.
Assay type: nucleic-acid assay
Method in brief: (§2)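 Steroid dissolved in 100% ethanol, diluted with water (final ethanol ≤0.1%), tested at 10 nM in a HeLa cell extract in vitro replication system (extracts estrogen and progesterone receptor-negative) with plasmid template pX24 (hamster DHFR origin) or 30.4 (random human cDNA fragment). Compound preincubated with template DNA and precursor nucleotides, then remaining components added to start replication. DNA purified; synthesis measured by DpnI resistance assay with phosphoimager densitometry; expressed as % of untreated control, mean ± SD of at least two experiments.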
In the case of COc1ccc2c(c1OC)CC[C@@H]1[C@@H]2CC[C@]2(C)C(=O)CC[C@@H]12, the DNA is reported as 63%.
C[C@]12CC[C@@H]3c4ccc(O)cc4CC[C@H]3[C@@H]1C[C@@H](O)C2=O showed a DNA of 150%.
C[C@]12CC[C@@H]3c4cc(O)c(O)cc4CC[C@H]3[C@@H]1CCC2=O was tested, and the DNA was 92%.
CC(=O)[C@H]1CC[C@H]2[C@@H]3CCC4=CC(=O)CC[C@]4(C)[C@H]3CC[C@]12C gave a DNA of 115%.
In the case of COc1c(O)ccc2c1CC[C@@H]1[C@@H]2CC[C@]2(C)C(=O)CC[C@@H]12, the DNA is reported as 53%.
In the case of C[C@]12CC[C@@H]3c4ccc(O)cc4CC[C@H]3[C@@H]1CCC2=O, the DNA is reported as 108%.
C[C@]12CC[C@@H]3c4ccc(O)cc4CC[C@H]3[C@@H]1C[C@@H](O)[C@@H]2O gave a DNA of 118%.

What follows are compounds tested on Nucleic Acid (assay: as §1). Details: Homo sapiens.
Assay type: functional
Method in brief: as §2
Compound C[C@]12CC[C@@H]3c4ccc(O)cc4CC[C@H]3[C@@H]1CC(=O)[C@@H]2O has a DNA of 99%.
C[C@]12CC[C@@H]3c4ccc(O)cc4CC[C@H]3[C@@H]1C[C@@H](O)[C@H]2O showed a DNA of 103%.
Compound C[C@]12CC[C@@H]3c4ccc(O)c(O)c4CCC3[C@@H]1CC[C@@H]2O (single isomer, unassigned) has a DNA of 53%.
C[C@]12CC[C@H]3C(CCC4=CC(=O)CC[C@@]43C)[C@@H]1CC[C@@H]2O (single isomer, unassigned) gave a DNA of 72%.
C[C@]12CC[C@@H]3c4ccc(O)cc4CC[C@H]3[C@@H]1C[C@@H](O)[C@@H]2O was tested, and the DNA was 144%.
Work on C[C@]12CC[C@@H]3c4ccc(O)cc4CC[C@H]3[C@@H]1C[C@H](O)[C@H]2O yielded a DNA of 200%.
Compound C[C@]12CC[C@@H]3c4cc(O)c(O)cc4CCC3[C@@H]1CC[C@@H]2O (single isomer, unassigned) has a DNA of 52%.
